Measured values: publication PMC10441411 (bioRxiv, 2023)
Each block holds one molecule with its values, some of them ahead of it. Peptide text beside a SMILES is read from it. * marks the point of attachment. Cbz = O=C(OCc1ccccc1)*

Tests used:
NR4A1 [1] = molecular target: NR4A1 (Homo sapiens, UniProt P22736); test: NR4A1 degradation in human cell lines by immunoblotting; assay type: cell-based; conditions: CHL-1 cells
Outline: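 CHL-1 and A375 human melanoma cells were grown in DMEM with 10% FBS and penicillin/streptomycin. Screening used 250 nM test compound for 16 h, read by immunoblot plus densitometry (n=2). A 16 h dose series gave the 50% degradation concentration. For pathway tests, CHL-1 were pretreated 10 min with 0.5 μM MG132 or 10 μM VHL 032, then exposed 16 h to DMSO or 500 nM. Lysates were made in RIPA with DTT.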

NR4A1 mRNA = NR4A1 mRNA by qPCR in CHL-1 cells; assay type: cell-based, human; conditions: 500 nM, time course, ACTB control
[2] = system: MC38 colon adenocarcinoma; test: MC38 colon cancer syngeneic tumor growth; assay type: in vivo, mouse; conditions: WT mice; 1.8 mg/kg NR-V04 or 0.75 mg/kg celastrol i.p. twice a week from day 7
Outline: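 Mouse MC38 or Yummer1.7 cells (5 × 10^5) in PBS injected s.c. into 7–9-week-old WT or NSG hosts. Dosing started day 7 once tumors were palpable: test compound 1.8 mg/kg i.p. twice weekly, with celastrol 0.75 mg/kg (1.67 μmol/kg) in MC38 only. Vehicle was 50% phosal PG/45% miglyol 810N/5% polysorbate 80. Tumors were grown to 2 cm diameter endpoint.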

B16F10 melanoma = B16F10 melanoma syngeneic tumor growth; assay type: in vivo, mouse; conditions: WT mice; 1.8 mg/kg NR-V04 or 0.75 mg/kg celastrol i.p. twice a week from day 7
NR4A1 [3] = conditions: read-out: binding affinity of celastrol to NR4A1 (Kd); cited from earlier work

NR4A1 (Homo sapiens, UniProt P22736), sequence (P22736 whole entry): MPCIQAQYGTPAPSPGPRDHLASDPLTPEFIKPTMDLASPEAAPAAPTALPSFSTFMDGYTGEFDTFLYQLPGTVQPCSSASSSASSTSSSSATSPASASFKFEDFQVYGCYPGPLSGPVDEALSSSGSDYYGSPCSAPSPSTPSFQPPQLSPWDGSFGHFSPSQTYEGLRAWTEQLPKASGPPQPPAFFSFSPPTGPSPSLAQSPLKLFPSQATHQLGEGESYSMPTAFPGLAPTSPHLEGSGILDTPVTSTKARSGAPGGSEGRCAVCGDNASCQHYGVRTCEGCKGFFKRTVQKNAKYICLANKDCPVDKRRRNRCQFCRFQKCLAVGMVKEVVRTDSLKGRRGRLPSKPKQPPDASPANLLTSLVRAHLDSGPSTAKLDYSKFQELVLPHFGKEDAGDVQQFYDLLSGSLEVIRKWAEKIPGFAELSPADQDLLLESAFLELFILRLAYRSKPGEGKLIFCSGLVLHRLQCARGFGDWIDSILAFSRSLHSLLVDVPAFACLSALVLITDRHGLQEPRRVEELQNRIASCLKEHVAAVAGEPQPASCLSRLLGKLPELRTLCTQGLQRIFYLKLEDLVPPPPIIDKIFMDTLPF

effect of pretreatment on NR-V04-induced degradation of NR4A1 (NR4A1 [1]; 10 μM VHL 032 10 minutes, then 500 nM NR-V04 16 hours): prevented
Compound: CC(=O)N[C@H](C(=O)N1C[C@H](O)C[C@H]1C(=O)NCc1ccc(-c2scnc2C)cc1)C(C)(C)C [VHL-032]

Compound: CC1=C(O)C(=O)C=C2C1=CC=C1[C@@]2(C)CC[C@@]2(C)[C@@H]3C[C@](C)(C(=O)O)CC[C@]3(C)CC[C@]12C [celastrol]
NR4A1 protein level, initial screening (NR4A1 [1]; 250 nM, 16 hours, immunoblotting and densitometry): did not alter
NR4A1 protein level (NR4A1 [1]; 16 hours, dose series): did not change
NR4A1 mRNA level (NR4A1 mRNA): increase in NR4A1 mRNA levels after 2 hrs
tumor growth, MC38 model [2]: failed to inhibit tumor growth
tumor growth, B16F10 melanoma (B16F10 melanoma): increased growth
Kd (NR4A1 [3]): 290 nM

effect of pretreatment on NR-V04-reduced NR4A1 protein level (NR4A1 [1]; 0.5 μM MG132 10 minutes, then 500 nM NR-V04 16 hours): effectively rescued
Compound: CC(C)C[C@@H](C=O)NC(=O)[C@H](CC(C)C)NC(=O)[C@H](CC(C)C)NC(=O)OCc1ccccc1 [MG132] (Cbz-Leu-Leu-Leu-aldehyde)
